Source: PubChem (several laboratories)
core dimer inh: inhibitors of HCV core protein dimerization, primary screen, biochemical, TR-FRET, high-throughput; 0.33% of 300,000 active; TR-FRET GST/Flag-core106 dimerization, 1536-well; inhibition, % at 5 µM;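 active = inhibition above the mean of all tested compounds plus 3 SD, set per screening campaign, cut at about 45% in these data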
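Assay system – GST-tagged and Flag-tagged HCV core protein residues 1-106 · Quantity – core106 proteins, GST 13.5 nM and Flag 17 nM · Benchmarks – unlabelled core106 and no-GST-core106 wells · Read-out basis – percent inhibition of core106 dimerization signal · Detection – time-resolved FRET, ex 340 nm, em 617 and 671 nm · Schedule – 4 h at 22.5 °C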
ABHD5-PLIN5 inh: ABHD5-PLIN5 interaction inhibitors, primary screen, cell lysate, split luciferase complementation, luminescence; Perilipin-5 (Homo sapiens) + 1-acylglycerol-3-phosphate O-acyltransferase ABHD5 (Homo …; Split G. princeps luciferase complementation, 4 h; inhibition, % at 4 µM; 0.78% of 360,000 active; AID 602281, 2012;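 active = inhibition above the mean inhibition across every tested compound plus 3 SD, cut at about 22% in these data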;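 also: 0% = DMSO only wells and the 100% control is not disclosed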
NadD inh: inhibitors of S. aureus NadD, primary screen, biochemical, colorimetric, uHTS. inhibition, % at 20 µM. purified NadD enzyme, colorimetric absorbance read-out. Nicotinate-nucleotide adenylyltransferase NadD (Staphylococcus aureus N315). 0.78% of 360,000 active; in the data active = inhibition above about 26%
rCAG binder: binders of r(CAG) RNA repeats, primary screen, biochemical, fluorescence; r(CAG) RNA repeat, TO-PRO-1 dye displacement fluorescence; inhibition, % at 3 µM; 1.3% of 370,000 active;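 active = inhibition above the plate cutoff, the mean of all test compounds on that plate plus 3 SD, cut at about 35% in these data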;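 also: 0% = DMSO alone and 100% = 100 µM mitoxantrone as full dye displacement; higher means more dye released from RNA so lower well fluorescence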
ABHD5 PLIN5 conf: ABHD5-PLIN5 interaction inhibitors, confirmation, biochemical, luminescence; shares compounds with ABHD5-PLIN5 inh; inhibition, % at 4 µM; 67% of 2,200 active; in the data active = inhibition above about 23%;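 also: 0% = DMSO vehicle wells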
HNF4 counter: HNF4 dimerization inhibitors, counter-screen for ABHD5-PLIN5 interaction inhibitor project, biochemical, split-luciferase complementation, luminescence | shares compounds with ABHD5-PLIN5 inh | inhibition, % at 4 µM | 77% of 2,200 active | AID 651674, 2012;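 active = mean inhibition across replicate wells exceeding the computed hit threshold, cut at about 13% in these data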;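 also: light from luciferase halves that rejoin when HNF4 fusion proteins dimerize; 0% = DMSO only wells and the 100% control is not given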
Target sequence (P41235 whole entry, looked up, the tested form may be a part): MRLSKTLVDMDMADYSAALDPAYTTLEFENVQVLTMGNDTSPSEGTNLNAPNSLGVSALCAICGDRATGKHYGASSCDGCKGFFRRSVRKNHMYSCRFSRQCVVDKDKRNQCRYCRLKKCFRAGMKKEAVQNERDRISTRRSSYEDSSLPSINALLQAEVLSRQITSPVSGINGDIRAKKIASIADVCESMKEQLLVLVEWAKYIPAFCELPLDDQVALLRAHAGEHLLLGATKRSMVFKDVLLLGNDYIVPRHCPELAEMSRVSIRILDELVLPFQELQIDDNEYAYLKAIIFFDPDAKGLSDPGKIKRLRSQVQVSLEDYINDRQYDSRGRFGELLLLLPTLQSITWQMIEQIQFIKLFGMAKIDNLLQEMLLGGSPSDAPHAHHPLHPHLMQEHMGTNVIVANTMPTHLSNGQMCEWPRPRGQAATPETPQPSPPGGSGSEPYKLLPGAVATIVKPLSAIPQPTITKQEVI
Starred values were filed as active, the others as inactive; x = no result shown. A selection: hits, their analogues and other compounds. The true share with any hit is near 2.6%.

SMILES | core dimer inh | ABHD5-PLIN5 inh | NadD inh | rCAG binder | ABHD5 PLIN5 conf | HNF4 counter
COC(=O)[C@]12C[C@H](CC(=O)N3CCCCC3)C(=O)N(Cc3ccco3)C1=C[C@H](C(C)(C)C)O[C@@H]2C | x | x | x | -4 | x | x
S=C(NCCCN1CCOCC1)N1CCN(c2nc(-c3ccc(Cl)cc3)cs2)CC1 | -8 | 32* | -4 | -2 | 17 | 3
COc1ccc(C(=O)/C=C2\C(=O)Nc3ccc(Br)cc32)cc1 | x | 85* | 5 | 18 | 97* | 91*
CCN1CCC(O)(/C=C/c2ccc(C(C)C)cc2)C(C(=O)/C=C/c2ccc(C(C)C)cc2)C1 (centres undefined) | x | 67* | 10 | -1 | 78* | 79*
CC[C@@H](C)[C@H](NC(=O)OC(C)(C)C)c1nnc(S(=O)(=O)Cc2cc(C)ccc2C)o1 | -1 | 61* | -9 | 1 | 72* | 102*
Cc1ccc(C(=O)Nc2sc(C(=O)N(C)C)c(C)c2C#N)cc1 | 4 | -4 | -1 | -2 | x | x
O=[N+]([O-])/C=C/c1cn(Cc2ccccc2)c2ccccc12 | -2 | 31* | 3 | 8 | 101* | 99*
Cc1noc(NS(=O)(=O)c2ccc(NC(=O)c3cc4ccccc4o3)cc2)c1C | x | 2 | -2 | 25 | x | x
COc1cc(N2CCC(O)CC2)ccc1Nc1cc(Nc2ccccc2S(=O)(=O)C(C)C)c2cc[nH]c2n1 | x | x | x | 22 | x | x
O=C1/C(=C/c2ccncc2)CCc2ccccc21 | 6 | 34* | -4 | 0 | 62* | 59*
COc1ccc(-c2nn(-c3ccccc3)cc2/C=N/NC(=O)c2ccc3c(c2)OCO3)cc1 | 33 | x | x | x | x | x
Cc1ccc(-c2csc(Nc3ccc(S(N)(=O)=O)cc3)n2)o1 | 4 | 32* | 9 | 20 | 65* | 100*
CCN(CC)CCC(=O)N1C/C(=C/c2ccccc2)C(=O)/C(=C\c2ccccc2)C1 | x | 97* | -1 | 3 | 102* | 103*
Cc1ccc(CNC(=O)c2ccccc2NS(C)(=O)=O)cc1 | 6 | 0 | -5 | 1 | x | x
CCc1ccc(/C=C/C(=O)c2c(C)cc(C)[nH]c2=O)cc1 | 8 | 29* | -1 | 9 | 48* | 29*
COC(=O)[C@]12C[C@H](CC(=O)N3CCC(c4ccccc4)CC3)C(=O)N(Cc3ccccc3)C1=C[C@H](C(C)C)O[C@@H]2C1CC1 | x | x | x | 9 | x | x
O=C(NC(=S)Nc1ccc(CN2CCCCC2)cc1)c1cccc(OCc2ccccc2)c1 | -2 | 6 | -1 | -4 | x | x
O=S(=O)(c1ccccc1)N1CCN(Cc2c(O)ccc3ccccc23)CC1 | x | 28* | 6 | 1 | 39* | 81*
COC(=O)C[C@H]1CC[C@H](NC(=O)Nc2ccccc2F)[C@@H](CO)O1 | x | 3 | x | 0 | x | x
O=C1CSC(=S)N1/N=C/c1ccc2c(c1)OCCO2 | 2 | -7 | 4 | 13 | x | x
CC1=CC(C)(C)Nc2ccc(OC(=O)c3ccco3)cc21 | -12 | 67* | -3 | -1 | 91* | 91*
CN(C)c1ccc(-c2[nH][nH]c(=O)c2NC(=O)c2ccc3ccccc3n2)cc1 | x | 54* | 20 | 11 | -52 | 48*
Cc1ccc(S(=O)(=O)N2C[C@@]3(O)Cn4c(=O)ccc(=O)n4C[C@@]3(OC(=O)NCC3CCCCC3)C2)cc1 | x | 37* | 6 | 2 | 58* | 2
Cc1ccc(C(=O)Nc2nc3ccccc3c(=O)s2)cc1 | 11 | 29* | 3 | 2 | 6 | -10
COC(=O)CCS(=O)(=O)c1nc(-c2ccccc2)cc(C(F)(F)F)n1 | 4 | 51* | -5 | x | 85* | 105*
SMILES | core dimer inh | ABHD5-PLIN5 inh | NadD inh | rCAG binder | ABHD5 PLIN5 conf | HNF4 counter
CCOC(=O)c1c(C)oc2c1c(CN1CCN(CCO)CC1)c(O)c1ccccc12 | x | 35* | 4 | 8 | 63* | 25*
Cc1nnc(SC(C)C(=O)Nc2ncc(Cl)cc2Cl)n1Cc1ccccc1 (centres undefined) | 1 | 57* | 1 | -4 | 3 | 0
COCCn1c(=N)c(C(=O)NCc2ccco2)cc2c(=O)n3ccccc3nc21 | 11 | 25* | 0 | 6 | 7 | 33*
COCCCNC(=O)C[C@H]1C[C@@]2(C(=O)OC)C(=C[C@H](C(C)(C)C)O[C@@H]2C)N(CCc2ccc(OC)c(OC)c2)C1=O | x | x | x | -3 | x | x
N#Cc1c(-c2ccccc2)cc(C2CC2)nc1SCC(=O)O | -3 | -2 | 1 | 14 | x | x
CC(C)(C)C(=O)/C(=C/c1ccncc1)n1cncn1 | 3 | 29* | 3 | -5 | 51* | 48*
CCOC(=O)c1c(NC(=O)c2ccco2)sc2c1CCCCC2 | 3 | -5 | 3 | 2 | x | x
C=CCn1c(SCC(=O)NCCCC(=O)OCC)nc2scc(-c3ccco3)c2c1=O | -5 | 30* | 9 | 2 | 7 | 13*
COc1ccc(/C=C/C(=O)c2ccc(Cl)s2)cc1O | 6 | 42* | -5 | 16 | 54* | 43*
O=C(Nc1cnn(Cc2ccc(F)cc2)c1)c1cnn2c(C(F)F)cc(-c3ccccc3)nc12 | 13 | -1 | -2 | -2 | x | x
O=C1C=CC(=O)N1c1ccccc1N1C(=O)C=CC1=O | x | 30* | 3 | 4 | 64* | 109*
Cc1cc(N2CCN(C(=O)OC(C)(C)C)C[C@H]2C)ccc1N1CCN(Cc2ccccc2)[C@@H](C)C1 | x | x | x | 2 | x | x
O=C(Nc1c(-c2ccccc2)[nH][nH]c1=O)c1ccccc1 | x | -19 | x | 4 | x | x
Cc1ccc(Nc2cc(C)nc(NCc3ccccc3)n2)cc1 | -13 | 23* | 10 | 5 | 12 | 15*
COCCCN1C(=O)[C@H](CC(=O)N2CCOCC2)[C@]2(C(=O)OC)CCCCC=C12 | x | x | x | 0 | x | x
O=C(NN=C1CCN(Cc2ccccc2)CC1)c1ccccc1O | 4 | -1 | -1 | 0 | x | x
COc1cccc(-n2nc(C#N)c(Cl)cc2=O)c1 | x | 29* | 1 | 4 | 37* | 41*
COc1ccc(CN=C2Nc3ccccc3CS2)cc1 | 2 | 37* | 1 | -7 | 3 | 3
